Measurements as given in ChEMBL document CHEMBL2062369, “¹²⁵I-radiolabeled morpholine-containing arginine-glycine-aspartate (RGD) ligand of αvβ₃ integrin as a molecular imaging probe for angiogenesis” (J Med Chem, 2012).
Active and inactive are the calls of the source. The rule behind the calls is not given here.

How the values were obtained:
Integrin alpha-V/beta-3 [1] = target: T1, Integrin alpha-V/beta-3 (Homo sapiens, UniProt P05106+P06756); assay: Inhibition of integrin alphavbeta3 expressing human A375M cell adhesion to vitronectin at 0.1 to 10 uM after 30 mins by crystal violet staining method in presence of 2 mmol/L of MnCl2; type: protein-complex assay
How it was run: (§1)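 Wells coated overnight at 4 °C with fibronectin (1 μg/mL) or vitronectin (10 μg/mL), blocked with 1% BSA/PBS 1 h at 37 °C. Cells in serum-free medium were preincubated with ligand (final 0.1, 1 or 10 μM) 30 min at 37 °C, then seeded at 4–5 × 10⁴/well for 2 h at 37 °C. HUVEC were IL-1β (400 U/mL)-stimulated; melanoma runs included 2 mmol/L MnCl₂. Adherent cells were stained with crystal violet, read at 540 nm, triplicate, ≥3 repeats.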

HDF [2] = assay: Inhibition of HDF adhesion to fibronectin at 0.1 to 10 uM after 30 mins by crystal violet staining method; type: functional; settings: Homo sapiens; how it was run: as §1
Integrin alpha-V/beta-3 [3] = target: T1, Integrin alpha-V/beta-3; assay: Inhibition of integrin alphaVbeta3 expressing human A375M cell adhesion to fibronectin at 0.1 to 10 uM after 30 mins by crystal violet staining method in presence of 2 mmol/L of MnCl2; type: protein-complex assay; how it was run: as §1
HUVEC [4] = assay: Inhibition of IL-1beta-induced alphav, beta3, beta5, alpha5, beta1 and alphavbeta3 expressing HUVEC adhesion to fibronectin at 0.1 to 10 uM after 30 mins by crystal violet staining method; type: functional, cell-based; settings: Homo sapiens; how it was run: as §1
HUVEC [5] = assay: Inhibition of IL-1beta-induced alphaV, beta3, beta5, alpha5, beta1, and alphavbeta3 expressing HUVEC adhesion to vitronectin at 0.1 to 10 uM after 30 mins by crystal violet staining method; type: functional, cell-based; settings: Homo sapiens; how it was run: as §1
HDF [6] = assay: Inhibition of HDF adhesion to vitronectin at 0.1 to 10 uM after 30 mins by crystal violet staining method; type: functional; settings: Homo sapiens; how it was run: as §1
HUVEC [7] = assay: Antiangiogenic activity against HUVEC seeded on matrigel layer assessed as inhibition of capillary like tube formation at 0.01 uM to 10 uM after 16 to 18 hrs by microscopic analysis; type: functional, cell-based; settings: Homo sapiens
Mus musculus = assay: Biodistribution in non tumor bearing iv dosed mouse gallbladder after 120 mins by micro SPECT-CT analysis; type: ADME, organism-based, Gall bladder; settings: in vivo, 2 h
[8] = Drug uptake in human A375M cells xenografted in SCID mouse tumor at 250 uCi, iv after 40 mins by micro SPECT-CT analysis; type: ADME, organism-based, Neoplasm; settings: in vivo
How it was run: (§2)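 SCID bg/bg mice bore s.c. shoulder grafts of 1 × 10⁶ A375 M cells plus 0.5 × 10⁶ TGFβ-activated HDF in PBS/Matrigel 1:1. Under anesthesia on a 37 °C bed, mice received 7–10 MBq tracer in 200 μL saline via tail vein. CT was acquired at 30 min, then SPECT from 40 min pi (20–36 keV window). Displacement runs got cold compound (18 mg/kg) 10 min before tracer. Tumor ROI was normalized to contralateral muscle as (TA−BA)/BA.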

[9] = Drug uptake in human A375M cells xenografted in mouse tumor at 250 uCi, iv after 40 mins by micro SPECT-CT analysis in presence of c[RGD-(3'I-y)-(3R)-carboxymorpholine]; type: ADME, organism-based, Neoplasm; settings: in vivo; how it was run: as §2
Thyroid gland = assay: Biodistribution in non tumor bearing iv dosed mouse thyroid after 24 hrs by micro SPECT-CT analysis; type: ADME, organism-based; settings: in vivo
Spleen = assay: Biodistribution in non tumor bearing iv dosed mouse spleen after 1 to 24 hrs by micro SPECT-CT analysis; type: ADME, organism-based; settings: in vivo
Kidney = assay: Biodistribution in non tumor bearing iv dosed mouse kidney after 120 mins by micro SPECT-CT analysis; type: ADME, organism-based; settings: in vivo, 2 h
Integrin alpha-V/beta-3 [10] = target: T1, Integrin alpha-V/beta-3; assay: Displacement of [125I] echistatin from alphaVbeta3 integrin isolated from human placenta after 3 hrs by liquid scintillation counter
Target sequence in this assay (P05106 27-788 limits assumed): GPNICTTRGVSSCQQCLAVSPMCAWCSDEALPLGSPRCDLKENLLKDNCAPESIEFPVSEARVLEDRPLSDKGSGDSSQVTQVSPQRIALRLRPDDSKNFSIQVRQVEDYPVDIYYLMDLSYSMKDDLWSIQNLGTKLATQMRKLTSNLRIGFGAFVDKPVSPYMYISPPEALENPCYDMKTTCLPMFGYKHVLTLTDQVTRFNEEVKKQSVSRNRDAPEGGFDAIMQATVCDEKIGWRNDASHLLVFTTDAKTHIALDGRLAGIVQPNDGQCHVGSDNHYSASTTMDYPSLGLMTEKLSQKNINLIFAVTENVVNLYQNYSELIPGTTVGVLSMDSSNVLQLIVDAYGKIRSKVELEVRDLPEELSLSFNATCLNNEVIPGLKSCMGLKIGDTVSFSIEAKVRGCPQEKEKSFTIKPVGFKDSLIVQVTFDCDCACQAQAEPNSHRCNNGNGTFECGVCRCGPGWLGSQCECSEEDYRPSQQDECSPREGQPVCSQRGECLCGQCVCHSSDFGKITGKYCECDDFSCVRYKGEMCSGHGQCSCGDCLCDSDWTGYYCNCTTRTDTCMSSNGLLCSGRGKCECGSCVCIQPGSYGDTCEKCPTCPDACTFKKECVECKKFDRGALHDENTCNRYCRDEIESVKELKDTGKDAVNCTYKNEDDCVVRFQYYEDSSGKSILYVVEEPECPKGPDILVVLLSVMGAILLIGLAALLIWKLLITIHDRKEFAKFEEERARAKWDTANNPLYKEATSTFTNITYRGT
Target sequence in this assay (P06756 31-889 limits assumed): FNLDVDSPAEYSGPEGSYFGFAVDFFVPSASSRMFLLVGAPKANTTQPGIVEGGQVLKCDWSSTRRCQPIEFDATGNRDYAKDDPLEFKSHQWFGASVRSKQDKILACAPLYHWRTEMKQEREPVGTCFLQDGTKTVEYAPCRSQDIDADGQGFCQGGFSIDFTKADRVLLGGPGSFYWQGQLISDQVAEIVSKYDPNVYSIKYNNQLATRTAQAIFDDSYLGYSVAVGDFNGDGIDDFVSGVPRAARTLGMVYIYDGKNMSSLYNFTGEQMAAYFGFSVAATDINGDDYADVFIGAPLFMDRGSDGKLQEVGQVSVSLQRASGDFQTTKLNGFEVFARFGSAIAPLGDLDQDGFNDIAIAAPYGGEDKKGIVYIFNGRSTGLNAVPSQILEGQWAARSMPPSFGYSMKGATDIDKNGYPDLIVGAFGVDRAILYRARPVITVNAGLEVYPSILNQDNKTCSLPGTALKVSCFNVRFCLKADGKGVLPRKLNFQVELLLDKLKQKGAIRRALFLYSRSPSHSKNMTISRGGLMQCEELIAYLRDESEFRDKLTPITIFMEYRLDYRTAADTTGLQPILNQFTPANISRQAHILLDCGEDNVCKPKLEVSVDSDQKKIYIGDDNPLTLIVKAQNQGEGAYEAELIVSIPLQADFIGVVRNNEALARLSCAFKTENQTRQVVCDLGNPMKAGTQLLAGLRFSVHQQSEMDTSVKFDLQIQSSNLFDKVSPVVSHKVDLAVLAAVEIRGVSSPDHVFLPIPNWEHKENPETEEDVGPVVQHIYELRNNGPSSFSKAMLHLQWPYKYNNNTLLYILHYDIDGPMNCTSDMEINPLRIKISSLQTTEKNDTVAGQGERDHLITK
Target sequence in this assay (P06756 891-1048 limits assumed): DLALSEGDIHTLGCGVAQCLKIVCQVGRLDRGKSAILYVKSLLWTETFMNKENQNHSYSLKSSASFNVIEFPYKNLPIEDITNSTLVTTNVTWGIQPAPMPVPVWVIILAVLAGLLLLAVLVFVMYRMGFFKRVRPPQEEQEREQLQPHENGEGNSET

inhibition (Integrin alpha-V/beta-3 [1]) | inhibition (Integrin alpha-V/beta-3 [3]) | Drug uptake (Mus musculus) | Drug uptake [8] | Drug uptake [9] | Drug uptake (Thyroid gland) | Drug uptake (Spleen) | Drug uptake (Kidney) | IC50 (Integrin alpha-V/beta-3 [10]) [nM] | SMILES | inhibition (HDF [2]) | inhibition (HUVEC [4]) | inhibition (HUVEC [5]) | inhibition (HDF [6]) | inhibition (HUVEC [7])
Active | Active | – | – | – | – | – | – | – | N=C(N)NCCC[C@@H]1NC(=O)[C@H]2COCCN2C(=O)[C@@H](Cc2ccccc2)NC(=O)[C@H](CC(=O)O)NC(=O)CNC1=O | Active | Active | Active | Active | inactive
– | – | Active | Active | Active | Active | Active | Active | – | N=C(N)NCCC[C@@H]1NC(=O)[C@H]2COCCN2C(=O)[C@@H](Cc2ccc(O)c([125I])c2)NC(=O)[C@H](CC(=O)O)NC(=O)CNC1=O | – | – | – | – | –
Active | Active | – | – | – | – | – | – | 48 | N=C(N)NCCC[C@@H]1NC(=O)[C@H]2COCCN2C(=O)[C@@H](Cc2ccc(O)c(I)c2)NC(=O)[C@H](CC(=O)O)NC(=O)CNC1=O | Active | Active | Active | Active | inactive
Active | Active | – | – | – | – | – | – | – | N=C(N)NCCC[C@@H]1NC(=O)[C@H]2COCCN2C(=O)[C@@H](Cc2ccc(O)cc2)NC(=O)[C@H](CC(=O)O)NC(=O)CNC1=O | Active | Active | Active | Active | inactive
